Laboratory results from ChEMBL document CHEMBL1629583, “Establishment of in vitro susceptibility testing methodologies and comparative activities of piperacillin in combination with the penem {beta}-lactamase inhibitor BLI-489” (2009).
≈ marks a conversion by molar mass, not a printed value.

How the values were obtained:
Type in all cases: functional
Bacteroides fragilis = test: Antimicrobial activity against Bacteroides fragilis clinical isolate after 18 to 22 hrs by broth microdilution method
Bacteroides uniformis = test: Antimicrobial activity against Bacteroides uniformis clinical isolate after 18 to 22 hrs by broth microdilution method
[1] = test system: Staphylococcus haemolyticus; test: Antimicrobial activity against Staphylococcus haemolyticus clinical isolate after 18 to 22 hrs by broth microdilution method in presence of beta-lactamase inhibitor BLI-489
Procedure, shortened: (§1)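 CLSI broth microdilution in Mueller-Hinton II broth. Serial dilutions of piperacillin were tested with BLI-489 held at a constant 4 μg/ml. Inoculum was 10^5 CFU/ml. Plates were incubated 18 to 22 h at 35°C in ambient air. MIC was the lowest concentration giving complete growth inhibition by unaided eye.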

Enterococcus faecium = test: Antimicrobial activity against vancomycin-resistant Enterococcus faecium clinical isolate after 18 to 22 hrs by broth microdilution method in presence of beta-lactamase inhibitor Tazobactam
Procedure, shortened: (§2)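 CLSI broth microdilution in Mueller-Hinton II broth. Antibiotic in serial dilution with the β-lactamase inhibitor held at a constant 4 μg/ml. Inoculum 10^5 CFU/ml. Incubated 18 to 22 h at 35°C in ambient air.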

Klebsiella pneumoniae = test: Antimicrobial activity against Klebsiella pneumoniae clinical isolate after 18 to 22 hrs by broth microdilution method in presence of beta-lactamase inhibitor BLI-489; procedure, shortened: as §1
[2] = test system: Staphylococcus epidermidis; test: Antimicrobial activity against methicillin-resistant Staphylococcus epidermidis clinical isolate after 18 to 22 hrs by broth microdilution method in presence of beta-lactamase inhibitor BLI-489; procedure, shortened: as §2

CCN1CCN(C(=O)N[C@@H](C(=O)N[C@@H]2C(=O)N3[C@@H]2SC(C)(C)[C@@H]3C(=O)O)c2ccccc2)C(=O)C1=O [PIPERACILLIN]
MIC50 (Bacteroides fragilis): 8 µg/mL (≈ 15.5 µM) | MIC90 (Bacteroides fragilis): > 128 µg/mL | MIC50 (Bacteroides uniformis): 16 µg/mL (≈ 30.9 µM) | MIC90 (Bacteroides uniformis): 32 µg/mL (≈ 61.8 µM) | MIC50 [1]: 32 µg/mL | MIC90 [1]: > 128 µg/mL | MIC (Enterococcus faecium): > 128 µg/mL | MIC50 (Enterococcus faecium): > 128 µg/mL | MIC50 (Klebsiella pneumoniae): 2 µg/mL | MIC90 (Klebsiella pneumoniae): 8 µg/mL | MIC50 [2]: 0.5 µg/mL | MIC90 [2]: 8 µg/mL
